According to ChEMBL document CHEMBL1152384, “First steps in the direction of synthetic, allosteric, direct inhibitors of thrombin and factor Xa” (Bioorg Med Chem Lett, 2009):
Active and inactive are the calls of the source. The calls are words filed in the database; no cut-off is given here.

Columns and labels:
[1] = target: Prothrombin (Homo sapiens) (UniProt P00734); test: Inhibition of human thrombin assessed as residual activity at < 4.3 mM by spectrophotometry
In short: (§1)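 Thrombin activity read spectrophotometrically as the initial rate of hydrolysis of the chromogenic substrate Spectrozyme TH, with and without benzofuran inhibitor. Residual activity is expressed relative to the uninhibited enzyme.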

[2] = target: Coagulation factor X (Homo sapiens) (UniProt P00742); test: Inhibition of human factor 10a assessed as residual activity at < 4.3 mM by spectrophotometry
In short: (§2)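 Factor Xa activity followed by spectrophotometric measurement of the initial rate of hydrolysis of the chromogenic substrate S-2772, with and without benzofuran inhibitor. Residual activity is taken relative to the uninhibited enzyme.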

[3] = target: Prothrombin (Homo sapiens) (UniProt P00734); test: Inhibition of human thrombin assessed as residual activity at 2.9 mM by spectrophotometry; in short: as §1
[4] = target: Coagulation factor X (Homo sapiens) (UniProt P00742); test: Inhibition of human factor 10a assessed as residual activity at 2.6 mM by spectrophotometry; in short: as §2
[5] = target: Prothrombin (Homo sapiens) (UniProt P00734); test: Inhibition of human thrombin assessed as residual activity at 400 uM by spectrophotometry; in short: as §1
[6] = target: Coagulation factor X (Homo sapiens) (UniProt P00742); test: Inhibition of human factor 10a assessed as residual activity at […] by spectrophotometry; in short: as §2
[7] = target: Coagulation factor X (Homo sapiens) (UniProt P00742); test: Inhibition of human factor 10a assessed as decrease in catalytic rate per uM of S-2772 hydrolysis at 2.6 mM by Michaelis-Menten analysis relative to control
In short: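 Factor Xa kinetics: initial rates of S-2772 hydrolysis measured spectrophotometrically at pH 7.4 and 25 °C over a range of substrate levels, with and without inhibitor. The hyperbolic dependence of rate on substrate was fitted to obtain KM and VMAX. Catalytic rate was compared with the inhibitor-free reaction.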

[8] = target: Prothrombin (Homo sapiens) (UniProt P00734); test: Inhibition of human thrombin assessed as residual activity at 4.3 mM by spectrophotometry; in short: as §1

Chain of Coagulation factor X (Homo sapiens) (P00742 41-179 limits assumed): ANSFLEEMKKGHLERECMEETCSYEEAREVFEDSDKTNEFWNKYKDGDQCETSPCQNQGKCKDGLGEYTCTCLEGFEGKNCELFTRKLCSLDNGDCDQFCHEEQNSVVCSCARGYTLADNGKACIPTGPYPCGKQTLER
Chain of Coagulation factor X (Homo sapiens) (P00742 235-488 limits assumed): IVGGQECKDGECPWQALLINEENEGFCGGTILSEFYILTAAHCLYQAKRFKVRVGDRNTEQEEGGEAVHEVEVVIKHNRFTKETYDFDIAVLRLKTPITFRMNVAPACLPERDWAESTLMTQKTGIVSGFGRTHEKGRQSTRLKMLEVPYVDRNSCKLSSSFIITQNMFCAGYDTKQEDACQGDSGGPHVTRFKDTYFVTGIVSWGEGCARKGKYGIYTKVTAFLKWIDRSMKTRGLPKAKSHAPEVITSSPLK

Activity [1]	Activity [2]	Activity [3] [%]	Activity [5]	Activity [6]	SMILES	further results
inactive	inactive				CCOC(=O)CCc1c(C)oc2cc(OC)c(OS(=O)(=O)O)cc12	
inactive	inactive				CCOC(=O)c1c(C)oc2cc(OS(=O)(=O)O)c(OS(=O)(=O)O)cc12	
		> 40	Active	Active	Cc1oc2cc(OS(=O)(=O)O)c(OS(=O)(=O)O)cc2c1C(=O)O	Activity [4]: 75%
inactive	inactive				CCOC(=O)c1c(C)oc2cc(O)c(O)cc12	
inactive	inactive				CCOC(=O)CCc1c(C)oc2cc(OC)c(O)cc12	
		> 40	Active	Active	COc1cc2oc(C)c(C(=O)O)c2cc1O	
		> 40	Active	Active	COc1cc2oc(C)c(CCC(=O)O)c2cc1OS(=O)(=O)O	
inactive	inactive				COc1cc2oc(C)c(CO)c2cc1O	
inactive	inactive				CCOC(=O)c1c(C)oc2cc(OS(=O)(=O)O)c(OC)cc12	
		> 40	Active	Active	Cc1oc2cc(O)c(O)cc2c1C(=O)O	
		> 40	Active	Active	COc1cc2oc(C)c(CCC(=O)O)c2cc1O	Activity [4]: > 40%
inactive	inactive				COc1cc2oc(C)c(COS(=O)(=O)O)c2cc1OS(=O)(=O)O	
inactive	inactive				CCOC(=O)c1c(C)oc2cc(OC)c(OS(=O)(=O)O)cc12	
inactive	inactive				CCOC(=O)c1c(C)oc2cc(O)c(OC)cc12	
		> 40	Active	Active	COc1cc2oc(C)c(C(=O)O)c2cc1OS(=O)(=O)O	Activity [4]: 42%
		> 40	Active	Active	COc1cc2c(C(=O)O)c(C)oc2cc1OS(=O)(=O)O	Activity [4]: 86%; fold change (FC) [7]: 3.6; Activity [8]: Active
inactive	inactive				CCOC(=O)c1c(C)oc2cc(OC)c(O)cc12	
